Test results published in ChEMBL document CHEMBL2169836 (J Med Chem, 2012).

Assays:
Cytochrome P450 2D6 = Cytochrome P450 2D6 (Homo sapiens, UniProt P10635); assay: Inhibition of CYP2D6 in human liver microsomes using 3-[2-(N,N-diethyl-N-methylamino)ethyl]-7- methoxy-4-methylcoumarin as substrate after 45 mins by LC/MS/MS analysis; type: ADME, Microsome
[1] = target: Sodium/hydrogen exchanger 1 (Homo sapiens, UniProt P19634); assay: Inhibition of NHE1 in human HT-29 cells assessed as intracellular pH change after 30 mins; type: cell-based
Sodium/hydrogen exchanger 1, sequence (P19634 whole entry): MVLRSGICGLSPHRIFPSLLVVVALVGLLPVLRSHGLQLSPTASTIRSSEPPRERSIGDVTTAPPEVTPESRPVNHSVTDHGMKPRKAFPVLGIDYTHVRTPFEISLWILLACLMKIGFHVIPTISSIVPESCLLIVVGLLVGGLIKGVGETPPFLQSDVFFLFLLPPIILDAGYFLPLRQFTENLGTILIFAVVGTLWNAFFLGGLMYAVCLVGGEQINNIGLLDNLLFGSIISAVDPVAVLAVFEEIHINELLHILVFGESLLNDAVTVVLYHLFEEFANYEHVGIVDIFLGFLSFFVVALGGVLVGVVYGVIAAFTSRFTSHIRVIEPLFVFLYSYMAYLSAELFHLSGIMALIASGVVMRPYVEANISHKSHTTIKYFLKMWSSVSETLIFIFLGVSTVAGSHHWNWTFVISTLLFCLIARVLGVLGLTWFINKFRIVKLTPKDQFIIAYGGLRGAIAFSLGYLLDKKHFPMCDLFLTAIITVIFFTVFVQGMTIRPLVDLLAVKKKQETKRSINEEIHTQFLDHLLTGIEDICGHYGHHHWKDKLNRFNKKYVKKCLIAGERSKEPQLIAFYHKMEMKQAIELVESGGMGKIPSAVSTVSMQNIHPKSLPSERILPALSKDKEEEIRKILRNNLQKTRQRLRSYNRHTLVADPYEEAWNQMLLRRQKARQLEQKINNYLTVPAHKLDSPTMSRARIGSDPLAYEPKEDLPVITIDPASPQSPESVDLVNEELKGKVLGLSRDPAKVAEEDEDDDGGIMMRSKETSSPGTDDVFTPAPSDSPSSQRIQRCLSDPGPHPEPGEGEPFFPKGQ

[2] = Metabolic stability in rat liver microsomes at 1 uM up to 60 mins by LC/MS/MS analysis relative to hepatic blood flow; type: ADME, Microsome; conditions: read-out: Stability
[3] = Permeability of the compound by PAMPA; type: ADME; conditions: read-out: permeability
Method in brief: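 Donor buffers were set to pH 5.0, 6.2 and 7.4 with NaOH, and ASB7.4 buffer was used as acceptor. Filters (0.45 pore, 125 μm thick) were lipid-coated. A 10 mM DMSO stock was diluted to 41.7 μM in donor buffer. The sandwich was incubated 4 h without stirring. Reference, donor and acceptor concentrations were read in duplicate by UV plate reader, and ratings were assigned from permeation velocity.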

Cytochrome P450 2C19 = Cytochrome P450 2C19 (Homo sapiens, UniProt P33261); assay: Inhibition of CYP2C19 in human liver microsomes using 7-ethoxy-3-cyanocoumarin as substrate after 45 mins by LC/MS/MS analysis; type: ADME, Microsome
Cytochrome P450 2C19, sequence (P33261 whole entry): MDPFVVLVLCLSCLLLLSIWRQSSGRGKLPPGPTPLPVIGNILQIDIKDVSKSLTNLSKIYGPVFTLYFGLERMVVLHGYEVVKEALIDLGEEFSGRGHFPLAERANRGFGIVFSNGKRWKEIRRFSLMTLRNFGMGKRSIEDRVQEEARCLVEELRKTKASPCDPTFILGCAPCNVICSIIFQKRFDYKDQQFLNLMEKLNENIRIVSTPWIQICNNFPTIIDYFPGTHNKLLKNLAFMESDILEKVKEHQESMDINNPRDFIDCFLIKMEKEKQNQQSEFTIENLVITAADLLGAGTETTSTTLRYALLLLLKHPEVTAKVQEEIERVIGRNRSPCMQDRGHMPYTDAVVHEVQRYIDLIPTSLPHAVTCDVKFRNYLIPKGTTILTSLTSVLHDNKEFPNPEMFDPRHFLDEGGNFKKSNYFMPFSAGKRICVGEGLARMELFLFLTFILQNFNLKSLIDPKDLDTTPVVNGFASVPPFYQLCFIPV

[4] = Metabolic stability in human liver microsomes at 1 uM up to 60 mins by LC/MS/MS analysis relative to hepatic blood flow; type: ADME, Microsome; conditions: read-out: Stability
Cytochrome P450 2C9 = Cytochrome P450 2C9 (Homo sapiens, UniProt P11712); assay: Inhibition of CYP2C9 in human liver microsomes using 7-methoxy-4-(trifluoromethyl)-coumarin as substrate after 45 mins by LC/MS/MS analysis; type: ADME, Microsome
Cytochrome P450 2C9, sequence (P11712 whole entry): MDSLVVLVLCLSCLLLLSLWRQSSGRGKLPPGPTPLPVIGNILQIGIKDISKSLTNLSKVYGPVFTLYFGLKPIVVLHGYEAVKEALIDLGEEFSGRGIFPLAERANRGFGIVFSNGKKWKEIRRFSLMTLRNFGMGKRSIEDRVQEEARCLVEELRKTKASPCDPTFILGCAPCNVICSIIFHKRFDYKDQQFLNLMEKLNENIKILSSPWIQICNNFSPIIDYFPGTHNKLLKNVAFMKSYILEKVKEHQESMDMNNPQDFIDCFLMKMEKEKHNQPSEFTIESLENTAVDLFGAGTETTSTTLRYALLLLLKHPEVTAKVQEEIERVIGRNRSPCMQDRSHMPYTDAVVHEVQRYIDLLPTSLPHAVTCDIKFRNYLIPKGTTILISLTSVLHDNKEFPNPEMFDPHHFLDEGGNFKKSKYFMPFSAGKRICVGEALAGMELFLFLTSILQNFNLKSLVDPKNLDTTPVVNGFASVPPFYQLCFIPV

Cytochrome P450 3A4 = Cytochrome P450 3A4 (Homo sapiens, UniProt P08684); assay: Inhibition of CYP3A4 in human liver microsomes using 7-benzyloxy-4-(trifluoromethyl)-coumarin as substrate after 30 mins by LC/MS/MS analysis; type: ADME, Microsome
Cytochrome P450 3A4, sequence (P08684 whole entry): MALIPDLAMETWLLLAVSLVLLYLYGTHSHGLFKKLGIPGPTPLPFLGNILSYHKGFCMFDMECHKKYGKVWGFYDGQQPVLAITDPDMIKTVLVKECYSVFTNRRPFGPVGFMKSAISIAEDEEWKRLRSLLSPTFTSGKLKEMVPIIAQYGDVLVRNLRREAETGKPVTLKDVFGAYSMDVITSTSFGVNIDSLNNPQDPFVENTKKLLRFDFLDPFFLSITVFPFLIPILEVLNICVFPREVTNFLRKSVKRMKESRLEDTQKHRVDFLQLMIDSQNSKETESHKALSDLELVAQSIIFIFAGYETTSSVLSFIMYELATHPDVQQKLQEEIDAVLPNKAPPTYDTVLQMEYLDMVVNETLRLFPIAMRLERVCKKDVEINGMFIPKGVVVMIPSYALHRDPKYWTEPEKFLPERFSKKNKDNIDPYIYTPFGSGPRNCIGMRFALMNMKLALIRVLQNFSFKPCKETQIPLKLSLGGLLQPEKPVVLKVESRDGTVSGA

Cytochrome P450 2D6, sequence (P10635 whole entry): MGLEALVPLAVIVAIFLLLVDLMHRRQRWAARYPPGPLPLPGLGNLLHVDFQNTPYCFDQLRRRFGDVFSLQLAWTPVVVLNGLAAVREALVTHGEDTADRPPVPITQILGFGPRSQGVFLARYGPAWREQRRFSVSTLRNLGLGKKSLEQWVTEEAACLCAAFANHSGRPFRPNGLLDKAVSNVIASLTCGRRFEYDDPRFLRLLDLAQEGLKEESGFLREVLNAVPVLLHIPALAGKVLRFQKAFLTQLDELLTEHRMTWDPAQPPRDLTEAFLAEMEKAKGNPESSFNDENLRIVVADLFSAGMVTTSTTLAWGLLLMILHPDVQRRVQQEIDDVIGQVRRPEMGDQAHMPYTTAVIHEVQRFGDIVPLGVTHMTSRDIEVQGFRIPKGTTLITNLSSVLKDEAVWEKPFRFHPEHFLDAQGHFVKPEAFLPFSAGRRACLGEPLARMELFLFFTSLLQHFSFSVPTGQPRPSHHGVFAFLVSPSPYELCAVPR

Row | SMILES | IC50 (Cytochrome P450 2D6) | IC50 [1] | hepatic extraction ratio at 1 h, 1 µM [2] | Papp [3] | IC50 (Cytochrome P450 2C19) | hepatic extraction ratio at 1 h, 1 µM [4] | IC50 (Cytochrome P450 2C9) | IC50 (Cytochrome P450 3A4)
1 | N#Cc1ccccc1C(=O)N1CCC(c2ccc(C(=O)NC(=N)N)cc2C(F)(F)F)CC1 | 10 µM | 0.061 µM | < 0.06 | ≥ 2 ×10⁻⁶ cm/s | 16 µM | 0.4 | 4 µM | > 30 µM
2 | N=C(N)NC(=O)c1ccc(C2CCN(C(=O)c3cccnc3)CC2)c(C(F)(F)F)c1 | > 30 µM | 0.018 µM | < 0.06 | < 2 ×10⁻⁶ cm/s | > 30 µM | 0.33 | 13 µM | > 30 µM
3 | CNC(=O)c1ccc(C(=O)N2CCC(c3ccc(C(=O)NC(=N)N)cc3C(F)(F)F)CC2)cc1 |  | 0.052 µM |  | < 2 ×10⁻⁶ cm/s |  |  |  | 
4 | N=C(N)NC(=O)c1ccc(C2CCN(C(=O)C3CC3)CC2)c(C(F)(F)F)c1 | 17 µM |  | < 0.056 | ≥ 2 ×10⁻⁶ cm/s | 5 µM | < 0.11 | 6 µM | 16 µM
5 | N=C(N)NC(=O)c1ccc(C2CCN(C(=O)c3ccc(-n4ccnc4)cc3)CC2)c(C(F)(F)F)c1 |  | 0.065 µM |  |  |  |  |  | 
6 | N=C(N)NC(=O)c1ccc(C2CCN(C(=O)c3ccc(-c4ccccc4)cc3)CC2)c(C(F)(F)F)c1 |  | 4.71 µM |  |  |  |  |  | 
7 | N=C(N)NC(=O)c1ccc(C2CCN(C(=O)c3cccc(Cl)c3)CC2)c(C(F)(F)F)c1 |  | 0.385 µM |  |  |  |  |  | 
8 | N=C(N)NC(=O)c1ccc(C2CCN(C(=O)c3ccc(S(N)(=O)=O)cc3)CC2)c(C(F)(F)F)c1 | > 30 µM | 0.014 µM | 0.07 | < 2 ×10⁻⁶ cm/s | > 30 µM | 0.24 | 16 µM | 24 µM
9 | COc1ccc(C(=O)N2CCC(c3ccc(C(=O)NC(=N)N)cc3C(F)(F)F)CC2)cc1 |  | 0.132 µM |  | ≥ 2 ×10⁻⁶ cm/s |  |  |  | 
10 | Cc1cc(C(=O)N2CCC(c3ccc(C(=O)NC(=N)N)cc3C(F)(F)F)CC2)nn1C |  | 0.027 µM | 0.78 | < 2 ×10⁻⁶ cm/s |  | 0.68 |  | 
11 | N=C(N)NC(=O)c1ccc(C2CCN(C(=O)c3ccc(C(N)=O)cc3)CC2)c(C(F)(F)F)c1 | 12 µM | 0.026 µM | < 0.056 | < 2 ×10⁻⁶ cm/s | 28 µM | 0.24 | 4 µM | 24.5 µM
12 | COc1cc(C2CCN(C(C)=O)CC2)c(C(F)(F)F)cc1C(=O)NC(=N)N |  | 0.019 µM |  |  |  |  |  | 
13 | CNS(=O)(=O)c1ccc(C(=O)N2CCC(c3ccc(C(=O)NC(=N)N)cc3C(F)(F)F)CC2)cc1 |  | 0.03 µM |  | < 2 ×10⁻⁶ cm/s |  |  |  | 
14 | N=C(N)NC(=O)c1ccc(C2CCN(C(=O)c3ccccc3)CC2)c(C(F)(F)F)c1 | > 30 µM | 0.068 µM | 0.46 | ≥ 2 ×10⁻⁶ cm/s | 5 µM | 0.67 | 7 µM | > 30 µM
15 | N=C(N)NC(=O)c1ccc(C2CCN(C(=O)c3ccc[nH]3)CC2)c(C(F)(F)F)c1 |  | 0.045 µM |  |  |  |  |  | 
16 | N=C(N)NC(=O)c1ccc(C2CCN(C(=O)c3ccccn3)CC2)c(C(F)(F)F)c1 | 27 µM | 0.018 µM | < 0.06 | ≥ 2 ×10⁻⁶ cm/s | 26 µM | 0.49 | 3 µM | > 30 µM
17 | N=C(N)NC(=O)c1ccc(C2CCN(C(=O)c3ccncc3)CC2)c(C(F)(F)F)c1 | 11 µM | 0.018 µM | 0.12 | ≥ 2 ×10⁻⁶ cm/s | 0.06 µM | < 0.11 | 0.4 µM | > 30 µM
18 | N=C(N)NC(=O)c1ccc(C2CCN(C(=O)c3ccccc3Cl)CC2)c(C(F)(F)F)c1 |  | 0.108 µM |  |  |  |  |  | 

Row | SMILES | IC50 (Cytochrome P450 2D6) | IC50 [1] | hepatic extraction ratio at 1 h, 1 µM [2] | Papp [3] | IC50 (Cytochrome P450 2C19) | hepatic extraction ratio at 1 h, 1 µM [4] | IC50 (Cytochrome P450 2C9) | IC50 (Cytochrome P450 3A4)
19 | N=C(N)NC(=O)c1ccc(C2CCN(C(=O)c3ccc(-c4cnco4)cc3)CC2)c(C(F)(F)F)c1 |  | 0.102 µM |  |  |  |  |  | 
20 | N=C(N)NC(=O)c1ccc(C2CCN(C(=O)c3ccc(Cl)cc3)CC2)c(C(F)(F)F)c1 |  | 0.306 µM |  |  |  |  |  | 
21 | CC(C)C(=O)N1CCC(c2ccc(C(=O)NC(=N)N)cc2C(F)(F)F)CC1 | > 30 µM | 0.028 µM | 0.39 | ≥ 2 ×10⁻⁶ cm/s |  | < 0.11 | 7 µM | 0.4 µM
22 | N=C(N)NC(=O)c1ccc(C2CCN(C(=O)c3cccc(-c4cnco4)c3)CC2)c(C(F)(F)F)c1 |  | 0.033 µM |  |  |  |  |  | 
23 | CN(C)S(=O)(=O)c1ccc(C(=O)N2CCC(c3ccc(C(=O)NC(=N)N)cc3C(F)(F)F)CC2)cc1 |  |  |  | ≥ 2 ×10⁻⁶ cm/s |  |  |  | 
24 | CCCC(=O)N1CCC(c2ccc(C(=O)NC(=N)N)cc2C(F)(F)F)CC1 |  | 0.029 µM |  |  |  |  |  | 
25 | CS(=O)(=O)c1ccccc1C(=O)N1CCC(c2ccc(C(=O)NC(=N)N)cc2C(F)(F)F)CC1 |  | 0.058 µM |  |  |  |  |  | 
26 | CN(C)C(=O)c1ccc(C(=O)N2CCC(c3ccc(C(=O)NC(=N)N)cc3C(F)(F)F)CC2)cc1 |  | 0.05 µM |  | < 2 ×10⁻⁶ cm/s |  |  |  | 
27 | CC(C)CC(=O)N1CCC(c2ccc(C(=O)NC(=N)N)cc2C(F)(F)F)CC1 |  | 0.047 µM |  |  |  |  |  | 
28 | CCC(=O)N1CCC(c2ccc(C(=O)NC(=N)N)cc2S(C)(=O)=O)CC1 |  | 0.029 µM |  |  |  |  |  | 
29 | N=C(N)NC(=O)c1ccc(C2CCN(C(=O)c3ccc(C(F)(F)F)cc3)CC2)c(C(F)(F)F)c1 |  | 0.32 µM |  |  |  |  |  | 
30 | N=C(N)NC(=O)c1ccc(C2CCN(C(=O)c3ccc(O)nc3)CC2)c(C(F)(F)F)c1 | > 30 µM | 0.019 µM | 0.1 | < 2 ×10⁻⁶ cm/s | > 30 µM | 0.18 | 29 µM | > 30 µM
31 | N=C(N)NC(=O)c1ccc(C2CCN(C(=O)c3ccc(F)cc3)CC2)c(C(F)(F)F)c1 | > 30 µM |  | 0.3 | ≥ 2 ×10⁻⁶ cm/s | 11 µM | 0.32 | 8 µM | 6 µM
32 | N=C(N)NC(=O)c1ccc(C2CCN(C(=O)C3CCCC3)CC2)c(C(F)(F)F)c1 |  | 0.064 µM |  |  |  |  |  | 
33 | Cn1cncc1C(=O)N1CCC(c2ccc(C(=O)NC(=N)N)cc2C(F)(F)F)CC1 | > 30 µM | 0.018 µM | < 0.056 | < 2 ×10⁻⁶ cm/s | 15 µM | 0.23 | 25 µM | 3 µM
34 | N=C(N)NC(=O)c1ccc(C2CCN(C(=O)c3ccc(O)cc3)CC2)c(C(F)(F)F)c1 |  | 0.021 µM | 0.11 | < 2 ×10⁻⁶ cm/s |  | 0.27 |  | 
35 | CC(=O)N1CCC(c2ccc(C(=O)NC(=N)N)cc2S(C)(=O)=O)CC1 |  | 0.022 µM |  |  |  |  |  | 
36 | CS(=O)(=O)c1cccc(C(=O)N2CCC(c3ccc(C(=O)NC(=N)N)cc3C(F)(F)F)CC2)c1 | > 30 µM | 0.06 µM | 0.14 | < 2 ×10⁻⁶ cm/s | > 30 µM | 0.15 | > 30 µM | > 30 µM
